According to ChEMBL document CHEMBL1123408, “Influence of alkyl-chain fluorination on the action of mammary tumor inhibiting 2,3-bis(hydroxyphenyl)butanes and 2,3-bis(hydroxyphenyl)but-2-enes” (1986):
Blank lines part the entries; values can stand above or below the compound they belong to.

Assays:
[1] = target: T1, Estrogen receptor (Mus musculus) (UniProt O08537+P19785); details: Uterus
[2] = target: T1, Estrogen receptor (Mus musculus); details: Uterus; remark: listed apart in the source
[3] = target: T1, Estrogen receptor (Mus musculus); details: Uterus; remark: listed apart in the source
[4] = target: T1, Estrogen receptor (Mus musculus)
[5] = target: T1, Estrogen receptor (Mus musculus); remark: listed apart in the source
[6] = target: T1, Estrogen receptor (Mus musculus); details: Uterus; remark: listed apart in the source
[7] = target: T1, Estrogen receptor (Mus musculus); details: Uterus; remark: listed apart in the source
[8] = target: T1, Estrogen receptor (Mus musculus); details: Uterus; remark: listed apart in the source
[9] = target: T1, Estrogen receptor (Mus musculus); details: Uterus; remark: listed apart in the source
[10] = target: T1, Estrogen receptor (Mus musculus); remark: listed apart in the source
[11] = target: T1, Estrogen receptor (Mus musculus); remark: listed apart in the source
[12] = target: T1, Estrogen receptor (Mus musculus); details: Uterus; remark: listed apart in the source
[13] = target: T1, Estrogen receptor (Mus musculus); remark: listed apart in the source
[14] = target: T1, Estrogen receptor (Mus musculus); assay: Uterotrophic effect in mice at 5 ug dose; assay type: functional, tissue-based; details: Uterus
In short: (§1)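 Immature female NMRI mice, 20 days old, 10 per group, given daily sc injections of 0.1 mL olive oil solution for 3 days. Uteri removed 24 h after the last dose, fixed in Bouin's solution, washed, dried and weighed. Antiestrogenic testing measured inhibition of estrone-stimulated uterine growth.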

[15] = target: T1, Estrogen receptor (Mus musculus); assay: Uterotrophic effect in mice at 10 ug dose; assay type: functional, tissue-based; set-up: unit not given here; details: Uterus
In short: as §1

[16] = target: T1, Estrogen receptor (Mus musculus); assay: (§2) Uterotrophic effect in mice at 1000 ug dose; assay type: functional, tissue-based; details: Uterus
In short: as §1

[17] = target: T1, Estrogen receptor (Mus musculus); assay: (§3) Uterotrophic effect in mice at 0 ug dose; assay type: functional, tissue-based; set-up: unit not given here; details: Uterus
In short: as §1

[18] = target: T1, Estrogen receptor (Mus musculus); assay: Uterotrophic effect in BD2F mice bearing transplantable hormone dependent MXT at 4 mg dose; assay type: functional, tissue-based; details: Uterus
In short: (§4)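 MXT-bearing female BD2F1 mice (10 per group) dosed sc in olive oil three times weekly for 6 weeks from the day after tumor transplantation. Uteri excised at sacrifice and dry weight determined; values given as mean ± SD.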

[19] = target: T1, Estrogen receptor (Mus musculus); assay: (§5) Uterotrophic effect in mice at 100 ug dose; assay type: functional, tissue-based; set-up: unit not given here; details: Uterus
In short: as §1

Mus musculus [20] = organism: Mus musculus; assay: Relative average tumor wet weight in treated compared to untreated mice at 20 mg dose; assay type: functional
In short: (§6)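 Syngeneic female BD2F1 mice (8–10 weeks) received sc trocar implants of 1–2-mm³ MXT tumor pieces, 10 per group. Treatment began the next day: sc doses in olive oil (solution or suspension), three times weekly for 6 weeks. Tamoxifen-treated control group included. Tumor wet weight measured at sacrifice; expressed as % T/C versus untreated controls.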

[21] = target: T1, Estrogen receptor (Mus musculus); assay: Uterotrophic effect in mice at 0.1 ug dose; assay type: functional, tissue-based; set-up: unit not given here; details: Uterus
In short: as §1

[22] = target: T1, Estrogen receptor (Mus musculus); assay: Uterotrophic effect in mice at 25 ug dose; assay type: functional, tissue-based; set-up: unit not given here; details: Uterus
In short: as §1

[23] = target: T1, Estrogen receptor (Mus musculus); assay: Uterotrophic effect in mice at 500 ug dose; assay type: functional, tissue-based; set-up: unit not given here; details: Uterus
In short: as §1

Mus musculus [24] = organism: Mus musculus; assay: Relative average tumor wet weight in treated compared to untreated mice at 4 mg dose; assay type: functional
In short: as §6

[25] = target: T1, Estrogen receptor (Mus musculus); assay: as §5; assay type: functional, tissue-based; set-up: unit not given here; details: Uterus; remark: listed apart in the source
In short: as §1

[26] = target: T1, Estrogen receptor (Mus musculus); assay: (§7) Uterotrophic effect in mice at 1 ug dose; assay type: functional, tissue-based; set-up: unit not given here; details: Uterus
In short: as §1

[27] = target: T1, Estrogen receptor (Mus musculus); assay: as §3; assay type: functional, tissue-based; set-up: unit not given here; details: Uterus; remark: listed apart in the source
In short: as §1

[28] = target: T1, Estrogen receptor (Mus musculus); assay: Uterotrophic effect in BD2F mice bearing transplantable hormone dependent MXT at 20 mg dose; assay type: functional, tissue-based; details: Uterus
In short: as §4

[29] = target: T1, Estrogen receptor (Mus musculus); assay: Uterotrophic effect in BD2F mice bearing transplantable hormone dependent MXT at 13.80 mg dose; assay type: functional, tissue-based; details: Uterus
In short: as §4

[30] = target: T1, Estrogen receptor (Mus musculus); assay: as §2; assay type: functional, tissue-based; set-up: unit not given here; details: Uterus
In short: as §1

[31] = target: T1, Estrogen receptor (Mus musculus); assay: as §7; assay type: functional, tissue-based; details: Uterus
In short: as §1

[32] = target: T1, Estrogen receptor (Mus musculus); assay: Anti-uterotrophic effect in mice at 25 ug dose; assay type: functional
In short: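 Immature female NMRI mice, 20 days old (14.5 ± 1.2 g), randomized into groups of 10. Each received a daily sc injection of compound in 0.1 mL olive oil for 3 days, given together with estrone. Uteri were taken 24 h after the last injection, fixed in Bouin's solution, washed, dried and weighed. The read-out was inhibition of estrone-stimulated uterine growth.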

Mus musculus [33] = organism: Mus musculus; assay: Relative average tumor wet weight in treated compared to untreated mice at 2.76 mg dose; assay type: functional
In short: as §6

Mus musculus [34] = organism: Mus musculus; assay: Relative average tumor wet weight in treated compared to untreated mice at 13.80 mg dose; assay type: functional
In short: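 MXT mammary tumor pieces of 1-2 mm³ from syngeneic donors were implanted sc by trocar into female BD2F₁ mice aged 8-10 weeks (20.0 ± 1.7 g), groups of 10. From the next day, compound in olive oil was given sc three times weekly for 6 weeks. Tumor wet weight was measured at the end and expressed as % T/C.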

[35] = target: T1, Estrogen receptor (Mus musculus); assay: Uterotrophic effect in BD2F mice bearing transplantable hormone dependent MXT at 2.76 mg dose; assay type: functional, tissue-based; details: Uterus
In short: as §4

T1 sequence (O08537 whole entry, looked up): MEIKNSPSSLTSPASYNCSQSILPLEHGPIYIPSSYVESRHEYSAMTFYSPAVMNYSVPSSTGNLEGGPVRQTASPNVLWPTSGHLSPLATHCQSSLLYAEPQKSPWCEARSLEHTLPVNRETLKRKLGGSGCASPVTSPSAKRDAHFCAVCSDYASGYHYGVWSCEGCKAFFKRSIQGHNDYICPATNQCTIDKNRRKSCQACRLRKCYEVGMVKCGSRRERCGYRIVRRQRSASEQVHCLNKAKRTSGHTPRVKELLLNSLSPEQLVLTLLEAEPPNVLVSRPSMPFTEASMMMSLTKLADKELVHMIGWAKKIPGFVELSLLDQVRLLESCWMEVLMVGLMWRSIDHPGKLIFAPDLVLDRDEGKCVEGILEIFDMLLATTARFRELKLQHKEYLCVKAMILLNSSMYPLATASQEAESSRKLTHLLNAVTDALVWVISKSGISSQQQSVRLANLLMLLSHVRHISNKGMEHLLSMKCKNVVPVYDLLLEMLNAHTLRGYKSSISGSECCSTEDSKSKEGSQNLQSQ
T1 sequence (P19785 whole entry, looked up): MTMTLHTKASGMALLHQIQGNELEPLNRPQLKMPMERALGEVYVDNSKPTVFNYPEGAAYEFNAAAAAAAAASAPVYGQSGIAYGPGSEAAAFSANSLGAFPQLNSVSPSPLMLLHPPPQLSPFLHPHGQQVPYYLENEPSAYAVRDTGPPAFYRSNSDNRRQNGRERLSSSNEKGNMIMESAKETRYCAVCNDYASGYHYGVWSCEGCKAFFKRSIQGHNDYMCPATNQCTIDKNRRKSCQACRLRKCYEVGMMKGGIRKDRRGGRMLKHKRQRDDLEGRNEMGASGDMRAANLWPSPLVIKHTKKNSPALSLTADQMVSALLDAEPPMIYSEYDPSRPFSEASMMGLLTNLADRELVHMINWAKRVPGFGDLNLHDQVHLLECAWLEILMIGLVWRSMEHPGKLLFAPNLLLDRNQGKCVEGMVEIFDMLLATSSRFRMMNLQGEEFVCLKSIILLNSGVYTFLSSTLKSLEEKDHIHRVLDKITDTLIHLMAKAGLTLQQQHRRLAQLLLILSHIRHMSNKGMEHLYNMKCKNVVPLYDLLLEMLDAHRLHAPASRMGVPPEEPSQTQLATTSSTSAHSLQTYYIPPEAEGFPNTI

Effect [1]: 46.8
Effect [2]: 49
Effect [3]: 46.4
Effect [4]: 39.5
Effect [5]: 39.5
Effect [6]: 39.8
Effect [7]: 45.6
Effect [8]: 46.6
Effect [9]: 47.3
Effect [10]: 39.3
Effect [11]: 41.8
Effect [12]: 46.8
Effect [13]: 39.5
Compound: C[C@]12CC[C@@H]3c4ccc(O)cc4CC[C@H]3[C@@H]1CCC2=O

Effect [14]: 43
Effect [15]: 29
Effect [16]: 51.8
Effect [17]: 11.1
Effect [18]: 74.8
Effect [19]: 45.5
Effect [21]: 15.7
Effect [22]: 47.4
Effect [23]: 52.6
Effect [25]: 47.8
Effect [26]: 25.3
Effect [27]: 14.8
Effect [28]: 82.1
Compound: Oc1cccc(/C(=C(/c2cccc(O)c2)C(F)(F)F)C(F)(F)F)c1
TC (Mus musculus [20]): 11.5%
TC (Mus musculus [24]): 25.7%

Effect [14]: 39.2
Effect [29]: 70.4
Effect [15]: 25.4
Effect [30]: 41.8
Effect [31]: 20.6
inhibition [32]: 30.1%
Effect [17]: 16.7
Effect [19]: 35.9
Effect [22]: 32
Effect [23]: 48.7
Effect [25]: 39.8
Effect [35]: 74.7
Effect [27]: 14.8
Compound: C/C(=C(/C)c1ccc(O)cc1)c1ccc(O)cc1 [DIMETHYLSTILBESTROL]
TC (Mus musculus [33]): 69.5%
TC (Mus musculus [34]): 46.2%
